# Test system: MS2 coat protein
# Experiment: apparent Kd, MS2 coat protein; higher = weaker binding; RNA-MaP array; FMN 200 µM where present
# In short: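 Two titrations, one without ligand and one with constant ligand, were run with SNAP-549-labelled MS2 coat protein from 0.7 or 1.5 nM, doubling to 3 µM. The targets were designs transcribed by stalled E. coli RNA polymerase on Illumina sequencing-chip clusters, in 100 mM Tris-HCl pH 7.5, 80 mM KCl, 4 mM MgCl2, BSA, DTT, yeast tRNA and Tween-20. The apparent Kd is the median of filtered per-cluster binding-curve fits, with green signal normalised to red-channel RNA signal and control-cluster median Fmax.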
# [1] = designed as: ON switch for flavin mononucleotide, no ligand
# [2] = ligand present: flavin mononucleotide, designed as: ON switch for flavin mononucleotide
# [3] = designed as: OFF switch for flavin mononucleotide, no ligand
# [4] = ligand present: flavin mononucleotide, designed as: OFF switch for flavin mononucleotide
Sequence,apparent Kd [1] [nM],apparent Kd [2] [nM],apparent Kd [3] [nM],apparent Kd [4] [nM]
GUGCACAUUCGAGGAUAUCGGAGAGAGAUCCUUCGAGAAGGCGAUUCAUGAUGUAUUAUCCUGGACAUGAGGAUCACCCAUGUG,579,288,,
AUCAGCUCGUCAGGAUAUACAUUACUGCUUCGGCAGUGUAUUAAGAUCACAUGAGGAUCACCCAUGUAGAAGGGACGAGCUGAU,,,23.2,124
UUUUUGUGAGGAUAUCAGUAGUAAAUAAAUAAAAUAACUACUGAGAAGGCACAUGAGGAUCACCCAUGUUCUUU,,,18.9,49.6
AUAUCUCCCGAGAAGGACGUACCACAUGUUGAUCACCGAUAUAAGGAACGUAGGAUAUUGGACAUGAGGAUCACCCAUGUGGAU,391,23.6,,
UGGGCCUCGUGAGGAUAUACAUGAGGAUCACCCAUGUAAUAAAGUGAACGGAGGAAACUCCGAAUGUAGAAGGCACGAGGCUCA,,,19.5,147
UUCGUGCAGCUUUGCUGUACGCGUACAUGAGGAUCACCCAUGUAGGAUAUGGUAGGCAUUGCUUACUAGAAGGAUAGUGUGAUC,,,124,32.2
UGUUGUAUUACAGGAUAUCUAUUAGGUUUAUUUAGAGAAGGGUAUUCACAUGAGGAUCACCCAUGUAUAUACGAGGAAGUUGUG,56.2,63.3,,
AUCCUGCGAGGAUAUACUUACUUUUUUUCAUUUGGUUGCGAACAUGAGGAUCACCCAUGUAGAAGGUGCAUAAC,,,22.9,24.7
CUAAUGUGAGGAUAUGGUGUUGAUCACAGGAAGGAGAUUCUCCAGAAGGCACAUGAGGAUCACCCAUGUAGUGA,,,163,142
UUAUUAUAUGAAGGAUAUACUUAACAUGAGGAUCACCCAUGUGGUGUUGUGAGUGAGUGAGUUUAGUAGAAGGUCAAUUCUUUU,,,425,623
GAUUAUAAGUAAGGAUAUGUAUAUGAAACAUCUACAGAAGGUACAUGAGGAUCACCCAUGUUCUUGCAGCGUGACUCUGUGAUC,,,63.6,130
UUAACAUGAGGAUCACCCAUGUAUAGAUCGGUUAAUAGAAGUGAGGAUAUGCUUAAAAUAAGGUAGCAGAAGGCACUGGGUACU,24.2,28.7,,
GCUGCAAAGUAAGGAUAUGCCUAGGAAACCUAGGCAGAAGGUACAUGAGGAUCACCCAUGUUAACGCAAAGCGAAUAAAGCAGC,,,18.1,24.1
AGUGUCAUCGAGAAGGCCUCAACAUGAGGAUCACCCAUGUUGAAAAGUGGGAGGAUAUCGAUGAUACAGCUACGUUUCGUAGCA,9.79,4.98,,
GGUCCAUCAUGAGGAUAUGGCACCUUAUUGGUGCCAGAAGGCAUGUCUAUAGACAUGAGGAUCACCCAUGUGAUAAAUUGGACC,523,49.9,,
AUGUUACAUGAGGAUCACCCAUGUGAGGAUAUGUGUACUGGUAAAAAAGUGUUUGGCCACAGAAGGCAUUUGGG,,,50.4,148
GUGGGUCGGGAGGAUAUUCGGGCUCAUGGGCUUGGAGAAGGCUCGACAUGAGGAUCACCCAUGUAAGUGUUCUU,,,50,621
UUGCGCUGUCGAGAGGAUAUGCGGUGUUGGACAUGAGGAUCACCCAUGUUAGCGAUUGCUUUACGGUAGAAGGCUCUUCAGCUGC,78.8,52.9,,
CCCAGGUCAUCUCCCGGGAACAACAUGAGGAUCACCCAUGUCUAGGAUAUCCACCAGUCAAUAAAGGAGAAGGAGACGGUGGUU,,,29.3,31.9
GUGUAGAUAUCAGGAUAUCCAUUUCCUACAUGAGGAUCACCCAUGUAGAUGAUCACCCAUGUAAAGGAGAAGGGAUAUCUAUAC,206,173,,
AGCUACGUUUCGUAGCAGCUAGGUGAGGAUAUCCUUUACAUGAGGAUCACCCAUGUAUAGCCAUGGGAGAAGGCGCCUAGAAAG,181,16.9,,
UCCGCAAGUGAAGGAUAUACGGCUGAAGAGCCAGUAGAAGGUCACAUGAGGAUCACCCAUGUCUACCGCUACGAGAUAUUACAA,,,19.1,59.5
GUUCUUCCUGUGAGGAUAUCCAUGUGUCGGUUUGUGGAGAAGGUACAUGAGGAUCACCCAUGUCACCCGCGUUU,,,14.8,16.3
AGUAACAUACUCAACAUGAGGAUCACCCAUGUACUCUCUUGUAAGGAUAUACAUUCGUAUUGAUAGUAGAAGGUACCAAUUAAG,53.5,57.4,,
GUUUCGUGAGGAUAUGUGGCUUCGAUCGUGCGAAAGAGGCUACAGAAGGCACAUGAGGAUCACCCAUGUUCCUC,,,38.2,536
GGUACUCAAAGAGUACCAAUACGAACAUGAGGAUCACCCAUGUAGGAUAUGCUACUCAAAGAGUAGCAGAAGGACAUGUGCUUU,,,38.8,252
ACGUCGAGCCAGAAGGCAACAUGAGGAUCACCCAUGUAGUCCGGCUCGUGUUGAGGAUAUGGCACCCGCGCGGAAGGCGCAGGU,,,5.12,6.62
UUGUAGUACGUAGGAUAUCAAUGAGGAUCACCCUGAGAAGGACGUGAGGACAUGAGGAUCACCCAUGUGGAUCACCCAUGUCAU,,,191,145

Sequence,apparent Kd [1] [nM],apparent Kd [2] [nM],apparent Kd [3] [nM],apparent Kd [4] [nM]
GCUAAUAUUUUGUUAAAUGUAUUUUGAGAAGGCAUACACAUGAGGAUCACCCAUGUAAUUUGUAAUGAGGAUAUCAUGAUGUGC,115,31.5,,
ACCAUUUACUAAUCCUCUAUACAUGAGGAUCACCCAUGUUUUGAGGAUAUCAUCGUUCGCCGCGUUGAGAAGGCAAAACAUUCG,,,18.7,52.9
UGCUGUGGCAGAGGAUAUACUCUAAUAAUCCAUUGCAAAUAGCGAUGGACAUGAGGAUCACCCAUGUAGAAGGCUGUCACAGCA,,,63.7,137
GCUACUUAUUUUAAUUAUGAUUUACUAGAAGGUAGAUACAUGAGGAUCACCCAUGUUUAGAGUUCUAAGGAUAUAGUUUUUAGC,8.25,7.24,,
CGGCGCUGUUGAGAGGAUAUGCGGUGAUGGACAUGAGGAUCACCCAUGUUAGCGAUAGCAUUACGGUAGAAGGCUCUACAGCUGC,17.9,14.1,,
UUAGCAACAUGAGGAUCACCCAUGUAGGAUAUCGCUAUUGUAAUCAUGAAACAUGAUUACAAUAGCGAGAAGGACAUAUGCUAG,,,9.88,10.7
AUUAUGACCGAGUUAUAGUUCCUAACAUGAGGAUCACCCAUGUAGGAUAUCAGCACGAUAAGUGCUGAGAAGGACAUCUCGGUC,,,13.3,13.9
GUGGUCAGACAUGAGGAUCACCCAUGUGGAAUAAAUAAGGAAUAGGAUAUCGAAUAUAGGAUAUACGAGAAGGGUUGGUUGGUG,121,131,,
AAAGUGCCGACGAAGGAUAUAGCGGGUGAGACAUGAGGAUCACCCAUGUAUGCAGAACUCAUCCUCUAGAAGGUUGAGACGGCUA,113,177,,
UGACUCGGAGGAUAUACAUGAGGAUCACCCAUGUUUACUUGCCGCCGAGUAACCUGGUGUAGAAGGUCGAGUGU,,,17.2,13.7
UGCAUGGUAGGAUAUACGGAGCAUUAGGGUUUGUUAUGUGGACAUGAGGAUCACCCAUGUAGAAGGGCCGUGCU,,,37.3,57.1
UGAUAACAUGUAGGAUAUGCAGCAUUGACCACUGCAGAAGGACAUGAGGAUCACCCAUGUACCCAUACUAUGGGAUCACGCAAU,,,45.9,195
UAAAUGUGAGGAUAUUCGUAGUACACGGAGACGUGUAUUACGGAGAAGGCACAUGAGGAUCACCCAUGUUCCUU,,,22.2,166
AUAAGCUCGUCAGGAUAUGCGACACUGUUUCGGCAGUGUGGUAUGAUCACAUGAGGAUCACCCAUGUAGAAGGGACGAGCUUAU,,,6.09,11.7
GCCUGCUGGCGAGGAUAUUCUGUGCGGUUUCGGCUCGUGUCUGUUACAUGAGGAUCACCCAUGUGGGAGAAGGUGUCUGUGGCC,,,7.76,7.28
AACGACGGAGGAUAUACACCCUGGGACUCAUCAUCCCUUAGACAUGAGGAUCACCCAUGUAGAAGGCCGGACAC,,,34.9,154
CAUCUGUGAGGAUAUGGUGAGUAGUGCCUGAGCGCUGCUCACCAGAAGGCACAUGAGGAUCACCCAUGUAUGAA,,,52.6,214
AAUCUGUGAGGAUAUGGUGAGUAGUGCCUGAGCGCUGCUCACCAGAAGGCACAUGAGGAUCACCCAUGUAUGAC,,,34.2,153
CAUUAUUAUCGAGGAUAUCGUAUUGAGAUACUAUGAGAAGGCGGGAUAAACAUGAGGAUCACCCAUGUGAGCCGGAUGCUUGUG,,,17.1,14.8
CCAAACGGAGGAUAUACAAAUUAAGGAAAAAAACGCGAAAAACAUGAGGAUCACCCAUGUAGAAGGCCGAAAAA,,,19.3,17.9
GGUUAAUAUCGAGGAUAUGUCUAGACACAUGAGGAUCACCCAUGUAUGUGUAUAGAAGGCGAUAUUAACAGCAUGUUACAUGCC,38.1,16.8,,
AGCCUGAGUCGAGGAUAUUAUGGAUCAAUUAAUACAUGAGGAUCACCCAUGUAAUUAAUUUAACAUGAGAAGGUGACUCAGGCA,11.3,12.9,,
GGGUUCAUGUAAGGAUAUGUAUUGUUAAUCGGAGCAGAAGGUACAUGAGGAUCACCCAUGUCAACCUAGAGCAGGGCUUCUUAA,,,23.7,45.2
CCGCCAAUCGAGAAGGGCCCAUGUGCUACGUCGGCAGGAUAUCGACAUGAGGAUCACCCAUGUUGGCGAUCCUUUUUGGCGAAC,,,149,108
UUACUCAUGUAAGGAUAUGCAGCCGAAACGGCUGCAGAAGGUACUAAAAUACAUGAGGAUCACCCAUGUCUUUUUAUUUUAGAC,197,129,,
UUCCGGCGUGUAGGAUAUGGAUCCGAUUAGGAUCCAGAAGGACAUGAGGAUCACCCAUGUACAUGUAAACAGUCAUCACCGGAA,,,6.09,7.65
ACAUGAGGAUCACCCAUGUAUAGAUUUGAAUGUUAAGUUACGUAGGAUAUCGUGUUUAGUAUGAUCGAGAAGGACGAUCUGAUA,25.8,20.8,,

# Source: the EternaBench riboswitch data
